A selection: hits, their analogues and other compounds. The true share with any hit is near 3.9%.
TAAR1 antagonist = human TAAR1 antagonism; Q96RJ0; CHO RD-HGA16 TAAR1, Fluo-8 calcium fluorescence, antagonist; inhibition, % at 3 µM; 1.5% of 360,000 active; AID 624466;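 active = inhibition above a per-plate cutoff, the mean inhibition of test compounds on that plate plus 3 SD, cut at about 49% in these data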;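 note: 0% = DMSO plus EC80 beta-PEA response and 100% = DMSO alone without agonist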
Target sequence (Q96RJ0 whole entry, looked up): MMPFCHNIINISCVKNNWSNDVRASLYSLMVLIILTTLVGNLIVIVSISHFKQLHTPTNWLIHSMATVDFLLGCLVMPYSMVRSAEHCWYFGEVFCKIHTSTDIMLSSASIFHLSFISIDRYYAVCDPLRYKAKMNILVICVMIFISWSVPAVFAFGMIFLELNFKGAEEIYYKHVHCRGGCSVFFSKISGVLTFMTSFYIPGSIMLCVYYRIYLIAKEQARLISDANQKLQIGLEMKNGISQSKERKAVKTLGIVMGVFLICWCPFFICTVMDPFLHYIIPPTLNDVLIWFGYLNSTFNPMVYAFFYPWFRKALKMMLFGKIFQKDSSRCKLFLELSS
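System: CHO RD-HGA16 cells bearing hTAAR1. Reagent: EC80 β-phenethylamine stimulus. Schedule: seeding 17-24 h prior, 75-min 37 °C, 30-min RT dye loading. Signal: Fluo-8 intracellular calcium dye fluorescence, real-time kinetic reads. Read-out: % inhibition from peak post-agonist over basal fluorescence ratio. Benchmarks: vehicle wells and EC80 agonist wells. Replicates: n of 1.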
TAAR1 agonist = agonists of human TAAR1; Q96RJ0; 0.99% of 360,000 active; CHO RD-HGA16 TAAR1, Fluo-8 calcium fluorescence; vehicle wells 0%, saturating PEA agonist 100%; activation, % at 3 µM;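 active = activation above the mean activation of all test compounds in the run plus 3 SD, cut at about 38% in these data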
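Benchmarks: low control DMSO, high control PEA (EC100); System: CHO RD-HGA16 cells carrying human TAAR1 plus Gα16; Detection: Fluo-8 fluorescence, 5 s baseline then 140 s kinetic read; Schedule: 17-24 h plating, Fluo-8 75 min 37 °C, 30 min RT; Read-out basis: % activation from peak over basal fluorescence ratio, DMSO-to-PEA scaled.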
CRFBP-R2 block = blocks CRF-induced signaling of the CRF-BP/CRF-R2 complex. AID 588475. 0.59% of 350,000 active. HEK293 CRF-R2/CRF-BP, CRF-induced calcium fluorescence. inhibition, % at 11.8 µM;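 active = inhibition of the ligand-induced calcium signal above about 50% at the single tested concentration, limit read from the data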
TMEM16A inh = inhibitors of mouse TMEM16A calcium-activated chloride channel | 1.2% of 310,000 active | HEK293 TMEM16A/YFP iodide influx fluorescence, ionomycin | normalized B-score (activity score, 25-100; higher = stronger inhibition) at 10 µM;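 active = ratio plate-corrected score three or more library SD toward inhibition, starting fluorescence score within five deviations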;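 note: score derived from kinetic fluorescence span divided by baseline fluorescence per well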
ANO1 activ = mouse TMEM16A channel activation, primary screen; HEK293 TMEM16A/YFP-H148Q/I152L, iodide quench fluorescence; active compounds read low; B-score at 10 µM; 0.3% of 340,000 active; AID 623877; Q8BHY3;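 active = fluorescence-ratio B-score plate-corrected deviation score at least 3 library SD below zero, with starting fluorescence score within 5 deviations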;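 note: channel opened by trigger with iodide after compound preincubation; score built on the fluorescence ratio of max minus min over baseline; more negative score means more quench and so TMEM16A activation or potentiation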
CRFBP-R2 agonist = agonists of human CRF-binding protein/CRF-R2 receptor complex. HEK293 CRF-R2/CRF-BP, calcium dye fluorescence (FLIPR); percent of saturating CRF peptide response. activation, % at 13.2 µM. 0.46% of 350,000 active;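 active = activation of at least 50%, plus an integration ratio under a set limit after plate pattern correction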;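 note: plate controls were neutral control wells without compound for no effect and CRF at EC100 for full effect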
TAAR1 ag conf = human TAAR1 agonism, confirmed. shares compounds with TAAR1 agonist. CHO RD-HGA16 TAAR1, Fluo-8 calcium fluorescence; scaled: DMSO 0%, maximal phenethylamine 100%. activation, % at 3 µM. 82% of 2,400 active;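 active = activation above a cutoff set at the run's mean compound activation plus 3 SD, cut at about 39% in these data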
Ga16 ag counter = nonselective agonism, TAAR1 counter-screen; activation, % at 3 µM; AID 651787; shares compounds with TAAR1 agonist; CHO-Ga16 parental, Fluo-8 calcium fluorescence; normalized to maximal ATP response, DMSO zero; 50% of 2,400 active;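 active = activation above the run cutoff, the mean activation over all tested wells plus 3 SD, cut at about 12% in these data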;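 note: 0% = DMSO wells and 100% = maximal ATP response on the peak over basal ratio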
TAAR1 desens = counter-screen for human TAAR1 agonists: agonists that desensitize TAAR1; shares compounds with TAAR1 agonist; CHO RD-HGA16 hTAAR1, Fluo-8 calcium, beta-PEA response inhibition; inhibition, % at 3 µM; 46% of 2,400 active; AID 651951;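 active = inhibition above the run cutoff, the mean inhibition of all test compounds plus 3 SD, cut at about 49% in these data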;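 note: beta-PEA stimulus applied at its EC80; loss of beta-PEA calcium signal after compound pretreatment read as receptor desensitization; 0% = DMSO with beta-PEA at EC80 and 100% = DMSO alone without agonist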
Ga16 antag count = nonselective Ga16 antagonist in TAAR1 agonist counter-screen; shares compounds with TAAR1 agonist; inhibition, % at 3 µM; 39% of 2,400 active; AID 651952; CHO-Ga16 ATP-induced calcium, Fluo-8 fluorescence;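 active = inhibition above the plate's mean compound inhibition plus 3 SD, computed per plate, cut at about 22% in these data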;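 note: 0% = EC80 ATP with DMSO and 100% = DMSO wells without ATP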
* marks the source's active call; other numbers are inactive results; i = inactive; · = no result shown.

SMILES	TAAR1 antagonist	TAAR1 agonist	CRFBP-R2 block	TMEM16A inh	ANO1 activ	CRFBP-R2 agonist	TAAR1 ag conf	Ga16 ag counter	TAAR1 desens	Ga16 antag count
CC(C)(O)C(O)COc1c2ccoc2cc2oc(=O)ccc12 (stereo unspecified)	-5.9	2.2	-0.7	i	i	-0.6	·	·	·	·
COC(=O)c1ccc(CNC(=O)COC(=O)c2cc(Cl)ccc2O)cc1	70.2*	62.1*	8.7	·	i	-0.2	21.0	5.4	18.8	17.3
Cc1ccccc1OCCCN1CCC(C(O)(c2ccccc2)c2ccccc2)CC1	34.4	37.5*	·	·	·	·	50.8*	18.7*	38.2	25.5*
COc1ccc(N(C(=O)c2snc(C(N)=O)c2N)C(C(=O)NCc2ccccc2)c2ccc(O)cc2)cc1OC (stereo unspecified)	-11.5	0.3	16.8	·	i	4.2	·	·	·	·
O=C(CNS(=O)(=O)c1c(F)cc(F)cc1Br)OCC(=O)N1CCCC1=O	-14.4	0.5	8.1	i	i	2.5	·	·	·	·
COc1ccccc1CNC(=O)COC(=O)/C=C/c1ccc(OC(F)F)c(OC)c1	78.3*	92.2*	4.8	i	i	-0.6	47.0*	22.8*	56.9*	23.0*
COc1cccc(/C=N/NC(=O)c2[nH]c(C)c(C(=O)N/N=C/c3cccc(OC)c3)c2C)c1	24.2	3.5	-6.7	i	i	-3.1	·	·	·	·
O=c1ccc2[n+]([O-])c3ccc(O)cc3oc-2c1	7.8	57.8*	8.7	·	i	7.7	31.8	41.7*	26.1	42.3*
CCOCCOc1cccc(C(=O)NC(c2ccccc2)c2ccccc2)c1	·	·	7.4	i	i	-0.5	·	8.5	·	12.1
COc1cccc(-c2nc(NCC3CCCO3)c3ccccc3n2)c1O (stereo unspecified)	44.8	12.6	-14.3	i	i	-0.5	·	·	·	·
Cc1ccc(Nc2nc(-c3ccccc3)cs2)nc1	-14.7	-2.5	-19.5	i	i	0.8	·	·	·	·
CCOC(=O)CSc1c(-c2ccc(Cl)cc2)[nH]c2ccccc12	37.5	-0.1	-18.7	i	i	-0.4	·	·	·	·
C=CC[C@H](CC(=O)N(CCO)Cc1ccccc1)C(=O)NCCOC(=O)[C@H](CC=C)CC(=O)OC(C)(C)C	-11.4	3.1	10.1	·	·	-5.3	·	·	·	·
COc1ccccc1CCNC(=O)C(=O)NCC1OCCN1S(=O)(=O)c1ccc([N+](=O)[O-])cc1 (stereo unspecified)	-21.4	45.9*	6.0	i	i	-0.5	72.5*	3.0	13.0	6.5
Cc1ccc(NC(=O)CN2CCCC2c2cccn2C)c(Br)c1 (stereo unspecified)	-26.3	1.4	-6.1	·	i	-0.1	·	·	·	·
O=C(CCCCl)N1CCc2[nH]c3ccccc3c2C1	86.6*	88.8*	-2.2	·	i	1.4	96.8*	-0.4	92.5*	7.6
Cc1cc(C(=O)COC(=O)c2ccccc2Br)c(C)n1CC1CCCO1 (stereo unspecified)	-2.9	-0.1	0.5	i	i	0.3	·	·	·	·
Cc1ccc(NC(=O)c2cccc(Oc3ccc([N+](=O)[O-])cc3)c2)c(C(=O)O)c1	-16.7	-1.6	35.8	i	i	-4.3	·	·	·	·
COc1ccc(NS(=O)(=O)c2csc(C(=O)N3CCCC3)c2)c(OC)c1	-15.9	3.8	4.7	i	i	-1.0	·	·	·	·
CC(=O)Nc1ccc(NC(=O)c2ccc(-c3ccccc3Cl)o2)cc1	53.5*	57.9*	2.1	·	i	0.0	40.2*	43.4*	56.9*	38.2*
CN(CCOC(=O)/C=C/c1ccccc1)C(C)(C)C	0.3	2.4	-18.9	i	i	1.3	·	·	·	·
Clc1ccc(-c2nc3ccncc3[nH]2)cc1	19.2	48.6*	5.8	i	i	2.4	71.7*	-0.8	39.9	7.6
CCOC(=O)C(NC(=O)c1cccnc1)(Nc1cccc(C)n1)C(F)(F)F (stereo unspecified)	0.7	-0.6	11.7	i	i	-2.1	·	·	·	·
CC1(C)Cc2c(sc3c2c(=O)n(Cc2ccccc2)c2nncn32)CO1	·	·	5.7	·	i	-1.1	·	·	·	·
Cc1cc(C)nc(/N=C(\N)Nc2cccc(OCc3ccccc3)c2)n1	106.8*	124.3*	-47.1	i	i	107.7*	112.5*	83.2*	105.7*	90.0*
SMILES	TAAR1 antagonist	TAAR1 agonist	CRFBP-R2 block	TMEM16A inh	ANO1 activ	CRFBP-R2 agonist	TAAR1 ag conf	Ga16 ag counter	TAAR1 desens	Ga16 antag count
NS(=O)(=O)c1ccc(CCNC(=O)c2ccc([N+](=O)[O-])s2)cc1	14.0	0.9	5.9	i	i	0.2	·	·	·	·
O=C(Nc1ccc(Cl)c([N+](=O)[O-])c1)c1ccc(NCCCN2CCOCC2)c([N+](=O)[O-])c1	91.1*	75.5*	14.9	i	i	-1.3	76.8*	28.0*	98.8*	35.2*
NC(=O)C1CCN(C(=O)CN(C2CCCCC2)S(=O)(=O)c2ccc(F)cc2)CC1	-1.1	1.8	10.2	i	i	-1.3	·	·	·	·
c1ccc(COc2ccc3nocc3c2)cc1	6.3	1.9	28.7	i	i	-1.0	·	·	·	·
CC(=O)N1CCc2[nH]c3ccccc3c2C1	4.2	1.8	-2.0	i	i	-0.2	·	·	·	·
Cc1ccc(-n2cc(CNCCc3cscn3)c(-c3ccc(F)cc3)n2)cc1	-9.7	45.6*	-23.6	i	i	2.9	56.8*	5.8	12.7	7.3
O=C(NCCc1ccccc1)c1ccc(-c2ccccc2Cl)o1	20.7	51.0*	-15.8	i	i	-0.1	16.3	18.8*	80.9*	14.8
Clc1ccccc1CNc1nc2ccccc2n2cnnc12	-38.3	4.4	-14.7	i	i	-1.1	·	·	·	·
COc1ccc(NC(=O)C2CC(=O)OC2c2ccccc2)cc1 (stereo unspecified)	-7.4	50.6*	-5.7	i	i	-2.3	1.5	1.3	2.9	12.1
CSCCC(NC(=O)C1CCC(C)CC1)C(=O)NCCN1CCC(C)CC1 (stereo unspecified)	-19.7	-0.1	-8.1	i	i	-0.5	·	·	·	·
Cc1cccc(CCN2C(Nc3ccccc3)=NC[C@@H]2CC(C)C)c1	106.8*	127.2*	21.0	i	-6.14*	110.7*	111.5*	87.3*	102.1*	80.2*
O=C(NC1CCCCC1)c1ccc(S(=O)(=O)c2ccccc2Cl)c([N+](=O)[O-])c1	·	·	·	i	·	·	·	·	·	·

Assay outcomes from PubChem BioAssay.
